# Source: ChEMBL document CHEMBL3425494, “Design, synthesis, and antitumor evaluation of novel histone deacetylase inhibitors equipped with a phenylsulfonylfuroxan module as a nitric oxide donor” (J Med Chem, 2015)
# Activity calls are given as the source filed them. The rule behind the calls is not given here.
# Legend:
# [1] = Cytotoxicity against human U937 cells assessed as growth inhibition after 48 hrs by MTT assay; format: functional, cell-based; conditions: U-937, 48 h
# [2] = Cytotoxicity against human MDA cells assessed as growth inhibition after 48 hrs by MTT assay; format: functional, cell-based
# HEL [3] = assay: Cytotoxicity against hemoglobin treated human HEL cells assessed as growth inhibition at 2 uM treated for 24 hrs post hemoglobin challenge measured after 48 hrs by MTT assay; format: functional, cell-based
# How it was run: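 HEL cells in RPMI 1640/10% FBS, 37 °C, 5% CO₂, plated ≥4 h before treatment; pretreated 1 h with hemoglobin (0, 2.5, 5, 10 or 20 µM), then 2 µM compound for 24 h, incubated a further 48 h. MTT 0.5%, 4 h, formazan dissolved in DMSO, absorbance 490 and 630 nm; percent growth inhibition versus control; three independent experiments, mean ± SD.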
# HEL [4] = assay: Cell cycle arrest in human HEL cells assessed as accumulation at G2 phase at 0.5 uM after 48 hrs by propidium iodide staining-based flow cytometric analysis (reference value: 5.28%); format: functional
# HEL [5] = assay: Antitumor activity against human HEL cells xenografted in BALB/c-nu mouse assessed as decrease in tumor volume at 120 mg/kg/day, po administered for 21 days measured every 3 days during compound dosing relative to control; format: functional
# HEL [6] = assay: Antitumor activity against human HEL cells xenografted in BALB/c-nu mouse assessed as decrease in tumor volume at 100 mg/kg/day, po administered for 21 days measured every 3 days during compound dosing relative to control; format: functional
# How it was run: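 Male athymic nude mice (6–8 weeks) inoculated s.c. in right flank with HEL cells cultured in RPMI 1640/10% FBS; treatment began when tumors were about 100 mm³ (~10 days), 6 mice per group. Oral gavage daily for 21 days; vehicle control PBS containing DMSO. Caliper measurement every 3 days, V = ab²/2; T/C = mean RTV treated / mean RTV control, RTV = Vt/V0.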
# HEL [7] = assay: Antitumor activity against human HEL cells xenografted in po dosed BALB/c-nu mouse administered for 21 days measured every 3 days during compound dosing; format: functional, organism-based
# How it was run: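 Subcutaneous HEL xenograft in right flank of male athymic nude mice, 6 per group, dosing started at ~100 mm³. Oral administration at 100 or 120 mg/kg/day for 21 consecutive days; controls given PBS containing DMSO. Tumors measured by caliper every 3 days (V = ab²/2); tumors weighed after sacrifice; mean ± SD.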
# Mus musculus = assay: Toxicity in BALB/c-nu mouse xenografted with human HEL cells assessed as body weight loss at 120 mg/kg/day, po administered for 21 days measured everyday during compound dosing; format: organism-based; set-up: route oral; conditions: in vivo, 504 h
# How it was run: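 Male BALB/c-nu mice with s.c. HEL xenografts, 6 per group, given 120 mg/kg/day orally for 21 days; vehicle group received PBS containing DMSO. Body weight monitored regularly during treatment; mean ± SD.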
# Histone deacetylase 8 = molecular target: T1, Histone deacetylase 8 (Homo sapiens, UniProt Q9BY41); assay: Inhibition of full length human recombinant HDAC8 expressed in baculovirus infected insect S9 cells using Ac-Leu-GlyLys(Tfa)-AMC as substrate after 30 mins by fluorescence assay
# T1 sequence (Q9BY41 whole entry): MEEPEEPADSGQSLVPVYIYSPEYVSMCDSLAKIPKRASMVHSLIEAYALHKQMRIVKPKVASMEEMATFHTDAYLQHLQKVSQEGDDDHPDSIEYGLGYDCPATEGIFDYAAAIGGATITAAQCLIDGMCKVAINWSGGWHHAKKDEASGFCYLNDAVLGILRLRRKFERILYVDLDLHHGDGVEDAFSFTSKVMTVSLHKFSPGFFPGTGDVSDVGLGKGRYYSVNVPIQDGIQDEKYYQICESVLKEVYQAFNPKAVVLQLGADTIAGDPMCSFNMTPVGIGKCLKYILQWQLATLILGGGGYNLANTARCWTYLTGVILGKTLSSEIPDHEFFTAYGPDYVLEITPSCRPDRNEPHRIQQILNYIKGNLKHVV
# [8] = molecular target: Histone deacetylase 1 (Homo sapiens) (UniProt Q13547); conditions: MV4-11, 12.5 to 200 nM
# Chain of Histone deacetylase 1 (Homo sapiens) (Q13547 whole entry): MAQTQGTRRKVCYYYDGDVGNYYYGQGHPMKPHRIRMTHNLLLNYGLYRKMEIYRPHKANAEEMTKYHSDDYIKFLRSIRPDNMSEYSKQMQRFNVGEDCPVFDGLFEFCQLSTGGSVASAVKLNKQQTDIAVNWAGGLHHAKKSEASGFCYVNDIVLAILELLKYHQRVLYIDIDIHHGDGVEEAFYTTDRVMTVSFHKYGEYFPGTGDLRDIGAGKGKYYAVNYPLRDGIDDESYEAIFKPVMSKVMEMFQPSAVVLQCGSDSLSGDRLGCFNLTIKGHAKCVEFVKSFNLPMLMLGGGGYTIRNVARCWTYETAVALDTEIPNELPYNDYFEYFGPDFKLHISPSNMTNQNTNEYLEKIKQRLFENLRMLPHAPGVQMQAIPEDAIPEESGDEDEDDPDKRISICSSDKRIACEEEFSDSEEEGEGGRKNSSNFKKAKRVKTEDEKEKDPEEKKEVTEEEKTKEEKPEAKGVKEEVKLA
# [9] = molecular target: Histone deacetylase 2 (Homo sapiens) (UniProt Q92769); conditions: HEL, 10 uM
# Chain of Histone deacetylase 2 (Homo sapiens) (Q92769 whole entry): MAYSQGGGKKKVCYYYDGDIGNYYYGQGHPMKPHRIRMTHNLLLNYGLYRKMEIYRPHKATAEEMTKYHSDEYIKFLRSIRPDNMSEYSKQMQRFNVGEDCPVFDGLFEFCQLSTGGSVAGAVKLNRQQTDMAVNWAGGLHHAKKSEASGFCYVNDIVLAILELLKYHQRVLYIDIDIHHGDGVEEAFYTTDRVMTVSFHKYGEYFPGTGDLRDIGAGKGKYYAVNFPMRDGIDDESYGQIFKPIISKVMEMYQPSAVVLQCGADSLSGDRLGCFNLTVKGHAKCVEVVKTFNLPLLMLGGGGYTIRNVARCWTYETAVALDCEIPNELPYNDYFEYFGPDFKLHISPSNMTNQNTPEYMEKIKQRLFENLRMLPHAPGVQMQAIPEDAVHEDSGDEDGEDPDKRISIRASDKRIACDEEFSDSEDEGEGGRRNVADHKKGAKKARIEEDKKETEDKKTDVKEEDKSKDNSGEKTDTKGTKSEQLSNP
# [10] = molecular target: T2, Protein deacetylase HDAC6 (Homo sapiens, UniProt Q9UBN7); assay: Inhibition of full length human recombinant HDAC6 expressed in baculovirus infected insect S9 cells using Ac-Leu-GlyLys(Ac)-AMC as substrate after 30 mins by fluorescence assay
# T2 sequence (Q9UBN7 whole entry): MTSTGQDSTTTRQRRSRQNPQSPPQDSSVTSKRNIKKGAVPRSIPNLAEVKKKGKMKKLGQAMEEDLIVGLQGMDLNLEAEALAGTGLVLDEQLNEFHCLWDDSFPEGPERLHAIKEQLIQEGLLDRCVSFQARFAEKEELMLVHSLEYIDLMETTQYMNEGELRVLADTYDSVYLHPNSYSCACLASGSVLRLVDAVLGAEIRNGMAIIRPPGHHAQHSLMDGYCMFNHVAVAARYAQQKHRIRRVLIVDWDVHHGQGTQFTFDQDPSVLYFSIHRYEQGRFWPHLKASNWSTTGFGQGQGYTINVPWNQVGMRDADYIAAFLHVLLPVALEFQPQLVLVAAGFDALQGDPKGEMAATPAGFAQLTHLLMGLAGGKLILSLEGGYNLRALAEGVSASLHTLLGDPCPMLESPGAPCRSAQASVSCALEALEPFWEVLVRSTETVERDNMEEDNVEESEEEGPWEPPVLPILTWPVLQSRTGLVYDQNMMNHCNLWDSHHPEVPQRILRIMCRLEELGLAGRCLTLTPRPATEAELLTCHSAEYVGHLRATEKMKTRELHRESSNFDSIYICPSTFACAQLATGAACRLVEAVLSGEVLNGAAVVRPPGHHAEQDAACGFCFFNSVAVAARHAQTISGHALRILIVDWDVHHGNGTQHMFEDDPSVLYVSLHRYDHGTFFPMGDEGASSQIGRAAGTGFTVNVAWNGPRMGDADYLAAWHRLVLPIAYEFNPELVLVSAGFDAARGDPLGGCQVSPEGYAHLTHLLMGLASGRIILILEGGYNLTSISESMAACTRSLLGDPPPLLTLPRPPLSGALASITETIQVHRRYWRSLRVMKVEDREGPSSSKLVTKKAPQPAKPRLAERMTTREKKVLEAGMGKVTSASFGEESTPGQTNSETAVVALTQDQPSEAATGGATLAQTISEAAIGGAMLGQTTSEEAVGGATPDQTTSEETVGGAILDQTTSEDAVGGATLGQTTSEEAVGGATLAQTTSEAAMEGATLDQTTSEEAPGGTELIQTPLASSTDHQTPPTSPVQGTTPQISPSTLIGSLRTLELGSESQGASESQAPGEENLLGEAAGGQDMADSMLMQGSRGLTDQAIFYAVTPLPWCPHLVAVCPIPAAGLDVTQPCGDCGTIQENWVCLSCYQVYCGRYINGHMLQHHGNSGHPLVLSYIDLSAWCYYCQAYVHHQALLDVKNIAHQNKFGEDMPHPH
structure (smiles),measurement,setting,value
O=C(CCCCCOc1no[n+]([O-])c1S(=O)(=O)c1ccccc1)NO,IC50,[1],3.1 µM
same,IC50,[2],2250 nM
same,growth inhibition (GI),HEL [3],inactive
same,Activity,HEL [4],0.45%
same,T/C,HEL [5],39%
same,T/C,HEL [6],56%
same,Activity,HEL [7],Dose-dependent effect
same,Activity,Mus musculus,Non-toxic
same,IC50,Histone deacetylase 8,343 nM
same,inhibition,[8],Active
same,inhibition,[9],inactive
same,IC50,[10],7.4 nM
